Nine compounds from ChEMBL document CHEMBL3244284, “(2-Carboxy-1,4-dihydro-4-oxoquinolyl)oxamic acids and (2-carboxy-1,4-dihydro-4-oxobenzo[h]quinolyl)oxamic acids as antiallergy agents” (1977) can be followed below.

Assay [1] is filed under the species Rattus norvegicus. As to the kind of experiment: Ratio of disodium cromoglycate ID50 to compound ID50 for antiallergic activity in Sprague-Dawley rat by passive cutaneous anaphylaxis (PCA) reaction. Format: functional.
The species named for assay [2] is Rattus norvegicus. As to the kind of experiment: Antiallergic activity in Sprague-Dawley rat assessed as inhibition of egg albumin/ Hemophilus pertussis antibody-induced passive cutaneous anaphylaxis (PCA) reaction. Format: functional. To be noted: read-out: ID50 (the source's name). Put shortly: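 Rats immunized ip with 0.5 mg egg albumin plus 0.5 cm3 heat-killed H. pertussis vaccine; serum collected at 18-20 days. Five 0.1-ml serum dilutions given intradermally on shaved back of 200-g rats. At 72 h, iv challenge with 4 mg EA plus 0.5% Evans blue; compound in THAM solution iv at challenge. Inhibition of spot count versus untreated; ID50 from 3-4 doses, six rats each.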

SMILES strings stand for the structures.

Take `O=C(O)C(=O)Nc1cccc2c1ccc1c(=O)cc(C(=O)O)[nH]c12`: in assay [1], the Ratio turned out to be 25. For the same compound, in assay [2], the ED50 amounted to 0.1 mg/kg.
On to `Cc1ccc(NC(=O)C(=O)O)c2c(=O)cc(C(=O)O)[nH]c12`, for which the ED50 in assay [2] stood at 0.4 mg/kg.
The same measure, in the same setting: the same measure for `O=C(O)C(=O)Nc1ccc(Cl)c2[nH]c(C(=O)O)cc(=O)c12`: 0.3 mg/kg.
On the same count and under the same terms, the same measure for `COc1ccc(NC(=O)C(=O)O)c2c(=O)cc(C(=O)O)[nH]c12`: 0.7 mg/kg; for `O=C(O)C(=O)Nc1ccc2[nH]c(C(=O)O)cc(=O)c2c1`: 7 mg/kg.
As to `Cc1cc(NC(=O)C(=O)O)cc2c(=O)cc(C(=O)O)[nH]c12`, the Ratio in assay [1] worked out at 25. For the same compound, the ED50 in assay [2] is 0.1 mg/kg.
The like results for `Cc1c(NC(=O)C(=O)O)ccc2c(=O)cc(C(=O)O)[nH]c12` were, in that order, 25 and 0.1 mg/kg.
`O=C(O)C(=O)Nc1cc2c(=O)cc(C(=O)O)[nH]c2c2ccccc12`: the ED50 in assay [2] was determined as 0.5 mg/kg.
Same read-out and setting: as for `O=C([O-])c1cc(=O)c2c(OCC(O)COc3cccc4oc(C(=O)[O-])cc(=O)c34)cccc2o1.[Na+].[Na+]` [CROMOLYN SODIUM], the figure is 2.5 mg/kg.
